Measurements as given in ChEMBL document CHEMBL5385905, “Design, synthesis and characterisation of a novel type II B-RAF paradox breaker inhibitor” (Eur J Med Chem, 2023).
Calls of active or inactive are those of the source. The rule behind the calls is not given here.

Legend:
[1] = test system: SW-620; assay: Cytotoxicity against human SW620 cells expressing wild type B-RAF assessed as inhibition of cell proliferation incubated for 96 hrs by MTT assay; type: functional, cell-based
Method in brief: (§1)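 SW620 (ATCC) seeded at 4000 cells/well and A375 (ATCC) at 1000 cells/well in 96-well format. Compounds added the next day at increasing concentrations. Exposure 96 h. Viability read by MTT method per Mosmann.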

[2] = target: RAF proto-oncogene serine/threonine-protein kinase (Homo sapiens) (UniProt P04049); assay: Inhibition of RAF1 (unknown origin) at 1 uM relative to control
Sequence of RAF proto-oncogene serine/threonine-protein kinase (Homo sapiens) (P04049 whole entry): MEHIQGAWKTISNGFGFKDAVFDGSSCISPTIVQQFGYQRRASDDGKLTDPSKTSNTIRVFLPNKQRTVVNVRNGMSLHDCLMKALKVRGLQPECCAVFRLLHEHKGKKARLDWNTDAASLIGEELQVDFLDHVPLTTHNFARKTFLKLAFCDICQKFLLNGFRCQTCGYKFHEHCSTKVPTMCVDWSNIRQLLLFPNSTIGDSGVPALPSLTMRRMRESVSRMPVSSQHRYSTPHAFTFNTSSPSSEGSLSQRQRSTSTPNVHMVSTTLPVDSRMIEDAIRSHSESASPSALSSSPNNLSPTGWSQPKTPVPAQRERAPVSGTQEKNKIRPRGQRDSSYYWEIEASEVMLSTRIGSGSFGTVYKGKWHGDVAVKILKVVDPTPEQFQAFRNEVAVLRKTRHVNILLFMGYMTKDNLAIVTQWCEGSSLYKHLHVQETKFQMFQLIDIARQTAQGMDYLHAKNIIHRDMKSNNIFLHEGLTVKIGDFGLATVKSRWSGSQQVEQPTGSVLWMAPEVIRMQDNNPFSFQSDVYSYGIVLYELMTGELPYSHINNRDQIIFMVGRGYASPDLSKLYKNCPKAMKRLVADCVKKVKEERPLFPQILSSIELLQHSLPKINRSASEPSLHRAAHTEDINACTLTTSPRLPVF

[3] = target: Dual specificity mitogen-activated protein kinase kinase 4 (Homo sapiens) (UniProt P45985); assay: Inhibition of MEK4 (unknown origin) at 1 uM relative to control
[4] = test system: SW620; assay: Inhibition of MAPK pathway in human SW620 cells expressing wild type B-RAF assessed as downregulation of MEK phosphorylation incubated for 1 to 4 hrs by immunoblotting analysis; type: cell-based; conditions: time 1-4 hrs
Method in brief: (§2)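 SW620 seeded at 750 000 and A375 at 300 000 cells/well in 6-well format, grown 48 h to 75% confluence. Treated with increasing compound concentrations for 1 or 4 h. Lysis in 10 mM Tris-HCl, 1% SDS, 20 mM Na3VO4. 10–25 µg protein run on SDS-PAGE, transferred to PVDF, probed for MEK, phospho-MEK, phospho-ERK, B-Raf and actin. Read by LI-COR Odyssey.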

[5] = target: Tyrosine-protein kinase Fgr (Homo sapiens) (UniProt P09769); assay: Inhibition of FGR (unknown origin) at 1 uM relative to control
Sequence of Tyrosine-protein kinase Fgr (Homo sapiens) (P09769 2-529 limits assumed): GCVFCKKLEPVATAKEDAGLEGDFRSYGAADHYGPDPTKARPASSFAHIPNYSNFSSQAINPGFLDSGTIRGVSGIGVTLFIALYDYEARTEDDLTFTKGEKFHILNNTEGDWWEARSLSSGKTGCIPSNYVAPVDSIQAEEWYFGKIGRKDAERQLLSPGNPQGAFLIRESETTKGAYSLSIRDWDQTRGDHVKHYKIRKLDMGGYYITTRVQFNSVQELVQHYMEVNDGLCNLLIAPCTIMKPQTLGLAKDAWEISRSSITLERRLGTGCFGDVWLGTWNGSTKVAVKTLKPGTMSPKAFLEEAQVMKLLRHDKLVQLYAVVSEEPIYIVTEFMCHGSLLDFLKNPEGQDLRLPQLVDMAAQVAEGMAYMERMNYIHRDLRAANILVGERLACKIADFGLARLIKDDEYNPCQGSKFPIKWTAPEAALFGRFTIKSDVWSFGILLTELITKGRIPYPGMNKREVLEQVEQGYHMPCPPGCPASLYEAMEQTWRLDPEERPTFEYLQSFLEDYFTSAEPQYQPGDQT

[6] = test system: SW620; assay: Inhibition of MAPK pathway in human SW620 cells expressing wild type B-RAF assessed as downregulation of ERK phosphorylation incubated for 1 to 4 hrs by immunoblotting analysis; type: cell-based; conditions: time 1-4 hrs; method in brief: as §2
[7] = target: Mast/stem cell growth factor receptor Kit (Homo sapiens) (UniProt P10721); assay: Inhibition of KIT (unknown origin) at 1 uM relative to control
Sequence of Mast/stem cell growth factor receptor Kit (Homo sapiens) (P10721 whole entry): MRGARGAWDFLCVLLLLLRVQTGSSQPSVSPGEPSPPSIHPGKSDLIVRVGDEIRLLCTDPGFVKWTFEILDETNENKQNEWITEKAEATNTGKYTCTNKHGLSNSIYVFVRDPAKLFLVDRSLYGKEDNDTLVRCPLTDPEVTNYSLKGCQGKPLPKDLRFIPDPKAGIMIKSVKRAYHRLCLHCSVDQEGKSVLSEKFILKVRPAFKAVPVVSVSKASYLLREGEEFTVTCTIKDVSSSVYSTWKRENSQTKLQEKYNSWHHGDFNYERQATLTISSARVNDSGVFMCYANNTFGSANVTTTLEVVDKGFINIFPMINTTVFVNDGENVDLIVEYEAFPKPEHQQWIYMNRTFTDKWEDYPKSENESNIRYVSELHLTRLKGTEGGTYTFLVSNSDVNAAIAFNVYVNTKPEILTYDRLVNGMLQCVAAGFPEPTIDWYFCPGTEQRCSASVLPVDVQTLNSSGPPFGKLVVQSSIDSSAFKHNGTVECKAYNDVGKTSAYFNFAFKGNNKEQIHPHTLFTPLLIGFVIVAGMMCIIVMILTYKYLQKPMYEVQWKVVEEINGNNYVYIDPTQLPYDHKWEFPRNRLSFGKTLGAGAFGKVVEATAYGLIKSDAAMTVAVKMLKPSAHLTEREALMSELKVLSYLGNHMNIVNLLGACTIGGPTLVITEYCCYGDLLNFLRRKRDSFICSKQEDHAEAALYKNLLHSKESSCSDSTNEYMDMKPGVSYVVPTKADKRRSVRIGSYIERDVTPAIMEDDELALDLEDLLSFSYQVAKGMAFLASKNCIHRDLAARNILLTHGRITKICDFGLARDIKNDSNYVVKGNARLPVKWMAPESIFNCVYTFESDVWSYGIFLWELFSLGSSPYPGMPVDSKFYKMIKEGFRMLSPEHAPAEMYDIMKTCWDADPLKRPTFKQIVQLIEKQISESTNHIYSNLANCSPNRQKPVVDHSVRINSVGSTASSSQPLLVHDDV

[8] = test system: A-375; assay: Cytotoxicity against human A-375 cells expressing B-RAF V600E mutant assessed as inhibition of cell proliferation incubated for 96 hrs by MTT assay; type: functional, cell-based; method in brief: as §1
[9] = test system: A-375; assay: Cytotoxicity against human A-375 cells incubated for 96 hrs by MTT assay; type: functional, cell-based; conditions: A-375, 96 h; method in brief: as §1
[10] = test system: SW-620; assay: Cytotoxicity against human SW620 cells incubated for 96 hrs by MTT assay; type: functional, cell-based; method in brief: as §1
[11] = target: T1, Dual specificity mitogen-activated protein kinase kinase 5 (Homo sapiens) (UniProt Q13163); assay: Inhibition of MEK5 (unknown origin) at 1 uM relative to control
T1 sequence (whole entry): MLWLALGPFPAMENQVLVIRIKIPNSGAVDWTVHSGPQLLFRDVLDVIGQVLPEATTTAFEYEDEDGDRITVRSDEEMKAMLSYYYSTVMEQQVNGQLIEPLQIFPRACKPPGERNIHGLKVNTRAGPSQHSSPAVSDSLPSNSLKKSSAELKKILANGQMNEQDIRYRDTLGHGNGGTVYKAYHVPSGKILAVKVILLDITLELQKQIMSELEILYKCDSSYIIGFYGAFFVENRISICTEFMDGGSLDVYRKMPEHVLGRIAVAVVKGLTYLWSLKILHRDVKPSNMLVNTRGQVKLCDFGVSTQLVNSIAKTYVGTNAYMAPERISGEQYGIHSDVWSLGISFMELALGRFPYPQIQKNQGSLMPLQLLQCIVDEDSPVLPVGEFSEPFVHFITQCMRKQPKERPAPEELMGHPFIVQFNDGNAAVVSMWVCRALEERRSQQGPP

[12] = target: Platelet-derived growth factor receptor beta (Homo sapiens) (UniProt P09619); assay: Inhibition of PDGFRB (unknown origin) at 1 uM relative to control
Sequence of Platelet-derived growth factor receptor beta (Homo sapiens) (P09619 whole entry): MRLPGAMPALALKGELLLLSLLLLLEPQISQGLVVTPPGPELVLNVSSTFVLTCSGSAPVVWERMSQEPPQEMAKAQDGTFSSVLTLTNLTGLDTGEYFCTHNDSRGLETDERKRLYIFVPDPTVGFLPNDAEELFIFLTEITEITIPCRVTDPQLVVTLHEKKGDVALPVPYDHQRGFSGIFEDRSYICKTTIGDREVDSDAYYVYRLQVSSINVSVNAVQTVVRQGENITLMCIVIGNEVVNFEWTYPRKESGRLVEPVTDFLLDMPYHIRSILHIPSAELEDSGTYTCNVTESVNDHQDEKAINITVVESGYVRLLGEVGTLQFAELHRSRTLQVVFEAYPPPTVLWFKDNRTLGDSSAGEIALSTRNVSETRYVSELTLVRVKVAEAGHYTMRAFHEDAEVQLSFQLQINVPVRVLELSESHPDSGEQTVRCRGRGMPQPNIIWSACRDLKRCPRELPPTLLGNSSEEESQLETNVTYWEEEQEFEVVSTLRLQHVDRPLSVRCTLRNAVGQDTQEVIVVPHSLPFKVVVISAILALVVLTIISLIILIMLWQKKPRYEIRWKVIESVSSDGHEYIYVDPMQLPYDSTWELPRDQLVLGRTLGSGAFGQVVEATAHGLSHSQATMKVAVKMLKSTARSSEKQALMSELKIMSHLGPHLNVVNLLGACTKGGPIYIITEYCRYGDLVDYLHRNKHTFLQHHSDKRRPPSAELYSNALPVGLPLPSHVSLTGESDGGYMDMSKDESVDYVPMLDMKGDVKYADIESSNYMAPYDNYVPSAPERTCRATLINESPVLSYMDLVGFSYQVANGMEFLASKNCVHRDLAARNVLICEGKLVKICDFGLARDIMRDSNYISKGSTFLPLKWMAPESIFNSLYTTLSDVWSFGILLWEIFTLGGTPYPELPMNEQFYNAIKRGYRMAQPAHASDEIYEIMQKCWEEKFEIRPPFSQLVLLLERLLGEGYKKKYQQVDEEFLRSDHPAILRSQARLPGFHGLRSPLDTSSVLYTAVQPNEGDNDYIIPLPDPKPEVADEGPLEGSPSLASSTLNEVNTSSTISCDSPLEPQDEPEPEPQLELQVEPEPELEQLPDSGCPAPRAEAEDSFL

[13] = test system: A-375; assay: Inhibition of MAPK pathway in human A-375 cells expressing B-RAF V600E mutant assessed as downregulation of ERK phosphorylation incubated for 1 to 4 hrs by immunoblotting analysis; type: cell-based; conditions: time 1-4 hrs; method in brief: as §2
[14] = test system: A-375; assay: Inhibition of MAPK pathway in human A-375 cells expressing B-RAF V600E mutant assessed as downregulation of MEK phosphorylation incubated for 1 to 4 hrs by immunoblotting analysis; type: cell-based; conditions: time 1-4 hrs; method in brief: as §2
[15] = target: Tyrosine-protein kinase TXK (Homo sapiens) (UniProt P42681); assay: Inhibition of TXK (unknown origin) at 1 uM relative to control
[16] = target: Serine/threonine-protein kinase B-raf (Homo sapiens, UniProt P15056); assay: Inhibition of wild type B-RAF (unknown origin) expressed in Escherichia coli BL21 (DE3)
[17] = target: Vascular endothelial growth factor receptor 2 (Homo sapiens) (UniProt P35968); assay: Inhibition of VEGFR2 (unknown origin) at 1 uM relative to control
[18] = target: Proto-oncogene tyrosine-protein kinase Src (Homo sapiens) (UniProt P12931); assay: Inhibition of SRC (unknown origin) at 1 uM relative to control
[19] = target: Serine/threonine-protein kinase B-raf (Homo sapiens, UniProt P15056, V600E); assay: Inhibition of B-RAF V600E mutant (unknown origin) expressed in Escherichia coli BL21 (DE3)
[20] = target: Tyrosine-protein kinase Fyn (Homo sapiens) (UniProt P06241); assay: Inhibition of FYN (unknown origin) at 1 uM relative to control
[21] = target: Mitogen-activated protein kinase 11 (Homo sapiens) (UniProt Q15759); assay: Inhibition of p-38 beta (unknown origin) at 1 uM relative to control
Sequence of Mitogen-activated protein kinase 11 (Homo sapiens) (Q15759 whole entry): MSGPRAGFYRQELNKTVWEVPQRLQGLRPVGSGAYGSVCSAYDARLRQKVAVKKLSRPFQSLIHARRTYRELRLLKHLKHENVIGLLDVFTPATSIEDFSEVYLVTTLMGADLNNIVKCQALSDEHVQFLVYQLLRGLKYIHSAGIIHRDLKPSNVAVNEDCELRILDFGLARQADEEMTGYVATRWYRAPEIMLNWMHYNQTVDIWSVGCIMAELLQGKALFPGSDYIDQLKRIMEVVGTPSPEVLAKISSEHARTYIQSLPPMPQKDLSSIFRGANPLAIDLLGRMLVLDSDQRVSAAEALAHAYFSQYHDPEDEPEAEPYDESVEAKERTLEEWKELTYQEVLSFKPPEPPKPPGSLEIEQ

[22] = target: Proto-oncogene tyrosine-protein kinase receptor Ret (Homo sapiens) (UniProt P07949); assay: Inhibition of RET (unknown origin) at 1 uM relative to control
[23] = target: Tyrosine-protein kinase Yes (Homo sapiens) (UniProt P07947); assay: Inhibition of YES (unknown origin) at 1 uM relative to control
[24] = target: Mitogen-activated protein kinase kinase kinase kinase 4 (Homo sapiens) (UniProt O95819); assay: Inhibition of MAP4K4 (unknown origin) at 1 uM relative to control
[25] = target: Mitogen-activated protein kinase 14 (Homo sapiens) (UniProt Q16539); assay: Inhibition of p-38 alpha (unknown origin) at 1 uM relative to control
Sequence of Mitogen-activated protein kinase 14 (Homo sapiens) (Q16539 whole entry): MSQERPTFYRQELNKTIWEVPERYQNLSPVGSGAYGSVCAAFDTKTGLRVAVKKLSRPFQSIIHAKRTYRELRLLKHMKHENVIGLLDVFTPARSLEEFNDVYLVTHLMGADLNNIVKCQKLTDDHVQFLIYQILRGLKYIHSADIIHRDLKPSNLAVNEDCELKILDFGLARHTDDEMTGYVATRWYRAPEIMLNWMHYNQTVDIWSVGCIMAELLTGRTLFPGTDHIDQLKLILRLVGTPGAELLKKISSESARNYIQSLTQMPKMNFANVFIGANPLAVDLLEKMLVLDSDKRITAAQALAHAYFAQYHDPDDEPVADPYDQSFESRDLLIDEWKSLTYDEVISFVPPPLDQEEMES

[26] = target: Tyrosine-protein kinase Lck (Homo sapiens) (UniProt P06239); assay: Inhibition of LCK (unknown origin) at 1 uM relative to control
Sequence of Tyrosine-protein kinase Lck (Homo sapiens) (P06239 2-509 limits assumed): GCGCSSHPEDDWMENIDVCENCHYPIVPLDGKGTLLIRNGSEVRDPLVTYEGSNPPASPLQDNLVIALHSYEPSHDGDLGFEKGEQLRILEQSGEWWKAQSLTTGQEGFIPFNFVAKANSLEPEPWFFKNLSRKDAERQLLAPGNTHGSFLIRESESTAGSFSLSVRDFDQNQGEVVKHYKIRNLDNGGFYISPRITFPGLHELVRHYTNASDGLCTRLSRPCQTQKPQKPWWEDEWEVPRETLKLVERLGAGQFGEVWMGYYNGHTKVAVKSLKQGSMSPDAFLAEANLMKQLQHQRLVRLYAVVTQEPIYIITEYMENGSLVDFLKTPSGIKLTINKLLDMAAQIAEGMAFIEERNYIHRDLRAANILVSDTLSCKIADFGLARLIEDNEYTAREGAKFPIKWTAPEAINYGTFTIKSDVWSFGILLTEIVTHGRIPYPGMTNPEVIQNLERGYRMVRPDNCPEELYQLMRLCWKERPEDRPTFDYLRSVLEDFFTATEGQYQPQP

[27] = target: Macrophage colony-stimulating factor 1 receptor (Homo sapiens) (UniProt P07333); assay: Inhibition of CSF1R (unknown origin) at 1 uM relative to control
[28] = target: Vascular endothelial growth factor receptor 1 (Homo sapiens) (UniProt P17948); assay: Inhibition of FLT1 (unknown origin) at 1 uM relative to control
[29] = test system: SW620; assay: Inhibition of MAPK pathway in human SW620 cells expressing wild type B-RAF assessed as effect on ERK protein expression incubated for 1 to 4 hrs by immunoblotting analysis; type: cell-based; conditions: time 1-4 hrs
[30] = target: Tyrosine-protein kinase CSK (Homo sapiens) (UniProt P41240); assay: Inhibition of CSK (unknown origin) at 1 uM relative to control
[31] = target: Platelet-derived growth factor receptor alpha (Homo sapiens) (UniProt P16234); assay: Inhibition of PDGFRA (unknown origin) at 1 uM relative to control
[32] = target: Cyclin-dependent kinase 19 (Homo sapiens) (UniProt Q9BWU1); assay: Inhibition of CDK11 (unknown origin) at 1 uM relative to control
[33] = target: Tyrosine-protein kinase Blk (Homo sapiens) (UniProt P51451); assay: Inhibition of BLK (unknown origin) at 1 uM relative to control
Sequence of Tyrosine-protein kinase Blk (Homo sapiens) (P51451 2-505 limits assumed): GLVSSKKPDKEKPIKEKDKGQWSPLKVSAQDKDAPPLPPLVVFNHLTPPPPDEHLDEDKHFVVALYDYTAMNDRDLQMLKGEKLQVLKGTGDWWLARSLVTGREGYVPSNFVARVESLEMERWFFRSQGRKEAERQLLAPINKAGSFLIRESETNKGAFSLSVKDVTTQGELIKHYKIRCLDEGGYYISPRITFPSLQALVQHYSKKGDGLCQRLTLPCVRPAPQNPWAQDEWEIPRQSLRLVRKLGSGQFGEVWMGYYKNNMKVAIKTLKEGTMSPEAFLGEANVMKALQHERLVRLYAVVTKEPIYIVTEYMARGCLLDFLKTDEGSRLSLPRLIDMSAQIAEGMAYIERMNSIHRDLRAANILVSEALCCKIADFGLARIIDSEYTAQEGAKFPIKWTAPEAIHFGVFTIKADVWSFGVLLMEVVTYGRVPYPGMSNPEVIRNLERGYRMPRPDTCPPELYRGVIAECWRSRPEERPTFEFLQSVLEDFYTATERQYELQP

[34] = target: Tyrosine-protein kinase ABL1 (Homo sapiens) (UniProt P00519); assay: Inhibition of ABL1 (unknown origin) at 1 uM relative to control
[35] = target: Receptor-type tyrosine-protein kinase FLT3 (Homo sapiens) (UniProt P36888); assay: Inhibition of FLT3 (unknown origin) at 1 uM relative to control
[36] = target: Tyrosine-protein kinase Lyn (Homo sapiens) (UniProt P07948); assay: Inhibition of LYN (unknown origin) at 1 uM relative to control
[37] = target: Tyrosine-protein kinase HCK (Homo sapiens) (UniProt P08631); assay: Inhibition of HCK (unknown origin) at 1 uM relative to control
[38] = target: Vascular endothelial growth factor receptor 3 (Homo sapiens) (UniProt P35916); assay: Inhibition of FLT4 (unknown origin) at 1 uM relative to control
[39] = target: Fibroblast growth factor receptor 2 (Homo sapiens) (UniProt P21802); assay: Inhibition of FGFR2 (unknown origin) at 1 uM relative to control
[40] = target: Cytoplasmic tyrosine-protein kinase BMX (Homo sapiens) (UniProt P51813); assay: Inhibition of BMX (unknown origin) at 1 uM relative to control
[41] = target: Fibroblast growth factor receptor 1 (Homo sapiens) (UniProt P11362); assay: Inhibition of FGFR1 (unknown origin) at 1 uM relative to control
[42] = target: Serine/threonine-protein kinase VRK2 (Homo sapiens) (UniProt Q86Y07); assay: Inhibition of VRK2 (unknown origin) at 1 uM relative to control
[43] = target: Ribosomal protein S6 kinase alpha-1 (Homo sapiens) (UniProt Q15418); assay: Inhibition of RSK1 (unknown origin) at 1 uM relative to control
[44] = Homo sapiens, SW-620, 96 h, read-out: IC50

inhibition [2] | inhibition [3] | inhibition [5] | inhibition [7] | inhibition [11] | inhibition [12] | inhibition [15] | IC50 [16] | inhibition [17] | inhibition [18] | IC50 [19] | inhibition [20] | inhibition [21] | inhibition [33] | Structure (SMILES) | Activity [1] | Activity [8] | IC50 [9] | IC50 ([10]; sw-620) | inhibition [13] | inhibition [14] | also measured
> 80% | > 80% | > 80% | > 80% | > 80% | > 80% | – | – | – | – | – | – | – | – | CCCS(=O)(=O)Nc1ccc(F)c(C(=O)c2c[nH]c3ncc(-c4ccc(Cl)cc4)cc23)c1F [VEMURAFENIB] | inactive | Active | 90 nM | Not Active | Active | Active | inhibition [4]: inactive; inhibition [6]: inactive
> 80% | – | > 80% | > 80% | > 80% | – | > 80% | 56 nM | > 80% | > 80% | 48 nM | > 80% | > 80% | > 80% | CC(C)(C#N)c1cccc(C(=O)Nc2ccc(F)c(C(=O)c3c[nH]c4ncc(Cl)cc34)c2F)c1 | Active | Active | ~10000 nM | – | Active | Active | IC50 [10, 44]: 2810 nM; inhibition [22]: > 80%; inhibition [23]: > 80%; inhibition [24]: > 80%; inhibition [25]: > 80%; inhibition [26]: > 80%; inhibition [27]: > 80%; inhibition [28]: > 80%; inhibition [29]: inactive; inhibition [30]: > 80%; inhibition [31]: > 80%; inhibition [32]: > 80%; inhibition [34]: > 80%; inhibition [35]: > 80%; inhibition [36]: > 80%; inhibition [37]: > 80%; inhibition [38]: > 80%; inhibition [39]: > 80%; inhibition [40]: > 80%; inhibition [41]: > 80%
– | – | > 80% | – | > 80% | > 80% | – | 690 nM | – | – | 1410 nM | – | – | > 80% | CCN(C)S(=O)(=O)Nc1ccc(F)c(C(=O)c2c[nH]c3ncc(-c4ccc(Cl)cc4)cc23)c1F | inactive | Active | 560 nM | Not Active | Active | Active | inhibition [42]: > 80%
> 80% | – | – | > 80% | > 80% | > 80% | > 80% | – | > 80% | > 80% | – | > 80% | > 80% | > 80% | Cc1ccc(NC(=O)c2cccc(C(C)(C)C#N)c2)cc1Nc1ccc2ncn(C)c(=O)c2c1 | Active | Active | 40 nM | – | Active | Active | inhibition [43]: > 80%; IC50 [10, 44]: 170 nM; inhibition [22]: > 80%; inhibition [23]: > 80%; inhibition [25]: > 80%; inhibition [26]: > 80%; inhibition [27]: > 80%; inhibition [28]: > 80%; inhibition [29]: inactive; inhibition [30]: > 80%; inhibition [31]: > 80%; inhibition [34]: > 80%; inhibition [36]: > 80%; inhibition [37]: > 80%; inhibition [38]: > 80%
> 80% | > 80% | > 80% | > 80% | > 80% | – | – | – | – | – | – | – | – | – | CCCS(=O)(=O)Nc1ccc(F)c(C(=O)c2c[nH]c3ncc(Cl)cc23)c1F | – | – | – | – | – | – | –
